Test results from ChEMBL document CHEMBL1133737, “Topoisomerase I-mediated antiproliferative activity of enantiomerically pure fluorinated homocamptothecins” (J Med Chem, 2000).

Tests used:
T-24 = experiment: Cytotoxicity against T24 tumor cell line determined by WST-1 assay; format: functional, cell-based; details: Homo sapiens
Outline: (§1)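 Cells exposed to drug for 72 h; surviving cells measured colorimetrically with soluble tetrazolium WST-1. IC50 is the mean of triplicate determinations. HT29 and A549 sourced from ATCC. T24r was derived from T24 bladder carcinoma by prolonged exposure to vinorelbine, PE1001 and doxorubicin, and is multidrug resistant through Pg-P overexpression. A549 is resistant through MRP overexpression.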

HT-29 = experiment: Cytotoxicity against HT-29 tumor cell line determined by WST-1 assay; format: functional, cell-based; details: Homo sapiens; outline: as §1
[1] = molecular target: T1, DNA topoisomerase 1 (Homo sapiens) (UniProt P11387); experiment: Stimulation of pKMp27 DNA cleavage by human DNA topoisomerase I in presence of 0.1 uM of compound
T1 sequence (whole entry): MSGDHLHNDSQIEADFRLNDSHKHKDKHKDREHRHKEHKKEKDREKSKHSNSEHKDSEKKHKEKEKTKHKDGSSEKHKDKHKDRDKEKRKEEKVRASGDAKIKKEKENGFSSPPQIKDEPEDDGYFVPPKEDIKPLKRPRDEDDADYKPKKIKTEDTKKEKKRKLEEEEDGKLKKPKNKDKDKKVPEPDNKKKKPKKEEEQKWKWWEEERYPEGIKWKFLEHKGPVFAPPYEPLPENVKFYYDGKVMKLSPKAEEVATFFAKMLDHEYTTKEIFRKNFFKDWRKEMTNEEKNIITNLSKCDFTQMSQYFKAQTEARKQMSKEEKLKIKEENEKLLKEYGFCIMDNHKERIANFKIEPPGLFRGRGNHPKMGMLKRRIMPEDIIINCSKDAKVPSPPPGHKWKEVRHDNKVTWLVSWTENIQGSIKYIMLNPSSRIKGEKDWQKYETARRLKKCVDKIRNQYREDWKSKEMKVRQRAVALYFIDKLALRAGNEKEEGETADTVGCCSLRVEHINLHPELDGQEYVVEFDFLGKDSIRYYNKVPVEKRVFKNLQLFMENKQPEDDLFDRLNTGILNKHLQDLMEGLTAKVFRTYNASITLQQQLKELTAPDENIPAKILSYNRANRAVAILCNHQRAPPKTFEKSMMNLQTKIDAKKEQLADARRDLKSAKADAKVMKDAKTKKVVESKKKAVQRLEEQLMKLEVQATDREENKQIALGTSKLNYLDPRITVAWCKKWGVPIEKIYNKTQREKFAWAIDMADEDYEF
Outline: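 Human Topo I incubated with supercoiled plasmid pKMp27 DNA and 0.1 µM drug. Products resolved on agarose gel containing ethidium bromide. Nicked DNA fraction quantified and stimulation calculated as (N−N0)/N0, where N and N0 are the nicked fractions with and without drug. Values compiled from quantitative analysis of three gels.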

A549 = experiment: Cytotoxicity against A549 tumor cell line determined by WST-1 assay; format: functional, cell-based; details: Homo sapiens; outline: as §1

Row | SMILES | IC50 (T-24) [µM] | IC50 (HT-29) [µM] | Stimulation [1] | IC50 (A549) [µM]
1 | CC[C@@]1(O)CC(=O)OCc2c1cc1n(c2=O)Cc2cc3cc(F)c(F)cc3nc2-1 [DIFLOMOTECAN] | 0.0004 | 0.0084 | 32 | 0.0034
2 | CC[C@@]1(O)CC(=O)OCc2c1cc1n(c2=O)Cc2cc3c(F)cccc3nc2-1 | 0.0016 | 0.02 | 18 | 0.017
3 | CC[C@@]1(O)C(=O)OCc2c1cc1n(c2=O)Cc2cc3ccccc3nc2-1 [CAMPTOTHECIN] | 0.088 | 0.08 | 8.2 | 0.067
4 | CC[C@@]1(O)CC(=O)OCc2c1cc1n(c2=O)Cc2cc3c(F)cc(F)cc3nc2-1 | 0.00032 | 0.01 | 30 | 0.0019
5 | CC[C@@]1(O)CC(=O)OCc2c1cc1n(c2=O)Cc2cc3cc(F)ccc3nc2-1 | 0.0045 | 0.027 | 17 | 0.022
6 | CC[C@@]1(O)CC(=O)OCc2c1cc1n(c2=O)Cc2cc3ccc(F)cc3nc2-1 | 0.00017 | 0.011 | 29 | 0.0029
7 | CC[C@@]1(O)CC(=O)OCc2c1cc1n(c2=O)Cc2cc3cccc(F)c3nc2-1 | 0.022 | 0.19 | 7.3 | 0.13
8 | CC[C@@]1(O)CC(=O)OCc2c1cc1n(c2=O)Cc2cc3ccccc3nc2-1 [HOMOCAMPTOTHECIN] | 0.0033 | 0.03 | 21 | 0.026
